Here are results for 23 compounds from BindingDB's records for doi:10.1016/j.ejmech.2017.02.062 (Padmashri Vikhe Patil College of Arts, 2017).

In the first assay the target is T1, Retinoblastoma-associated protein (Homo sapiens, UniProt P06400).
T1 sequence (P06400 whole entry): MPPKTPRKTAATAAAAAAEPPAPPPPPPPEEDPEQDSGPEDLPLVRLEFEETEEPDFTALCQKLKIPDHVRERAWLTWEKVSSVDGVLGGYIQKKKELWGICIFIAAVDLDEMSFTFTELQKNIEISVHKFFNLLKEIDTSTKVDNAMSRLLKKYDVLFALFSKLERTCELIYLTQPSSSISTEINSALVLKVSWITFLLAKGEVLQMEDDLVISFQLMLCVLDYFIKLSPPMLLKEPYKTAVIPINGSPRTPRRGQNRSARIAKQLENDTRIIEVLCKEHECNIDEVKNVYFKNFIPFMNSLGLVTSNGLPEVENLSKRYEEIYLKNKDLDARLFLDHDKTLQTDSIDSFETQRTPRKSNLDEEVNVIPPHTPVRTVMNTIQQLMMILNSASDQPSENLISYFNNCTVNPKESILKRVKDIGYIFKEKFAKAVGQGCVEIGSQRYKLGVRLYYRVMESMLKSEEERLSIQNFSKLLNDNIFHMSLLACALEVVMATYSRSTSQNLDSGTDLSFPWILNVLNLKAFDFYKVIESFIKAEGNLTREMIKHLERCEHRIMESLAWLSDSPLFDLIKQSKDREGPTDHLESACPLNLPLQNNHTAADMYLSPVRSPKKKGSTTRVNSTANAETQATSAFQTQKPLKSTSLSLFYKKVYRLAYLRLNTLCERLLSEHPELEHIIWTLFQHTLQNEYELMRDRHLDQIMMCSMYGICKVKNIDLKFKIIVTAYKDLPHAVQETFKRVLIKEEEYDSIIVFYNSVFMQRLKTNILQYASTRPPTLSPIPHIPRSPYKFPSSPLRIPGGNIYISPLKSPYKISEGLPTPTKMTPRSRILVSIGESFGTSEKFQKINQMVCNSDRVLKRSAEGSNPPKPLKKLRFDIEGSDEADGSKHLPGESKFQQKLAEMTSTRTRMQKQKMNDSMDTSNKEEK
The assay can be described thus: ChEBML_1684306.
`Cc1ccc2[nH]c3c(c2c1)CCC(NC1CCC(C)C1)C3` (stereo not drawn) gave an IC50 of 2 µM.

As to `Cc1ccc(CNC2CCc3c([nH]c4ccc(C)cc34)C2)cc1` (stereo not drawn), the IC50 is 2.9 µM. `O=S(=O)(NC1CCc2c([nH]c3ccccc23)C1)c1cccnc1` (stereo not drawn) displayed an IC50 greater than 100 µM.

On to `COc1cccc(C(=O)NC2CCc3c([nH]c4ccccc34)C2)c1` (stereo not drawn), for which the IC50 is greater than 100 µM. The same measure, in the same setting: next, `Cc1ccc2[nH]c3c(c2c1)CCC(NCc1ccccc1)C3` (stereo not drawn): 2.2 µM. As for `N#Cc1ccc(S(=O)(=O)NC2CCc3c([nH]c4ccccc34)C2)cc1` (stereo not drawn), the IC50 is greater than 100 µM.

In turn, `O=S(=O)(NC1CCCc2c1[nH]c1ccccc21)c1ccc(F)cc1` (stereo not drawn) came in with an IC50 of 9.2 µM. In turn, `O=C(NC1CCc2c([nH]c3ccccc23)C1)c1cccc(F)c1` (stereo not drawn) came in with an IC50 of 100 µM. The same measure, in the same setting: then `O=S(=O)(NC1CCCc2c1[nH]c1ccccc21)c1cccnc1` (stereo not drawn), with greater than 100 µM; and `Cc1ccc(CNC2CCc3c([nH]c4ccccc34)C2)cc1` (stereo not drawn), with 4.1 µM.

`CC1CCC(NC2CCCc3c2[nH]c2ccc([N+](=O)[O-])cc32)C1` (stereo not drawn) registered an IC50 of 4.81 µM.

The compound `Cc1ccc(CNC2CCc3c(n(C)c4ccccc34)C2)cc1` (stereo not drawn) showed an IC50 of 3.5 µM. The same measure, in the same setting: next, `CC1CCC(NC2CCc3c([nH]c4ccccc34)C2)C1` (stereo not drawn): 17.3 µM; `c1ccc2c3c([nH]c2c1)C(NC1CCCC1)CCC3` (stereo not drawn): 10 µM; `N#Cc1ccc(S(=O)(=O)NC2CCCc3c2[nH]c2ccccc32)cc1` (stereo not drawn): greater than 100 µM. On the same count and under the same terms, then `O=S(=O)(NC1CCc2c([nH]c3ccccc23)C1)c1ccc(F)cc1` (stereo not drawn), with 9.5 µM; and `O=C(NC1CCc2c([nH]c3ccccc23)C1)c1ccccc1F` (stereo not drawn), with greater than 100 µM; and `c1ccc2c3c([nH]c2c1)C(NC1CCCCC1)CCC3` (stereo not drawn), with 15 µM.

Compound `c1ccc2c3c([nH]c2c1)CC(NC1CCCCC1)CC3` (stereo not drawn) returned an IC50 of 11 µM. For `c1ccc2c3c([nH]c2c1)CC(NC1CCOCC1)CC3` (stereo not drawn), the IC50 is greater than 100 µM.

The compound `c1ccc2c3c([nH]c2c1)CC(NC1CCCC1)CC3` (stereo not drawn) showed an IC50 of 10 µM.

`c1ccc(CNC2CCc3c([nH]c4ccccc34)C2)cc1` (stereo not drawn) registered an IC50 of 6.92 µM.

The target in another assay is T1, Retinoblastoma-associated protein. Nature of the assay: Inhibition of retinoblastoma protein phosphorylation in human MDA-MB-231 cells after 16 hrs by Hoechst 33342 staining based fluorescence assay. Put shortly:
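Fixation in 3.7% formaldehyde, 0.1% Triton X permeabilization, anti-pRb primary with Dylight 549 secondary; nuclei counterstained with Hoechst 33342; high-content imaging on ArrayScan reader.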
`CC1CCC(NC2CCCc3c2[nH]c2ccccc32)C1` (stereo not drawn) registered an IC50 of 15 µM.

As a reminder, the IC50 is the concentration needed to halve the response being measured.
